Measurements collected from several papers.
Target: Muscarinic acetylcholine receptor M1 (CHRM1, Homo sapiens, UniProt P11229)
Concentration: 10 µM
One construct used (P11229 1-460): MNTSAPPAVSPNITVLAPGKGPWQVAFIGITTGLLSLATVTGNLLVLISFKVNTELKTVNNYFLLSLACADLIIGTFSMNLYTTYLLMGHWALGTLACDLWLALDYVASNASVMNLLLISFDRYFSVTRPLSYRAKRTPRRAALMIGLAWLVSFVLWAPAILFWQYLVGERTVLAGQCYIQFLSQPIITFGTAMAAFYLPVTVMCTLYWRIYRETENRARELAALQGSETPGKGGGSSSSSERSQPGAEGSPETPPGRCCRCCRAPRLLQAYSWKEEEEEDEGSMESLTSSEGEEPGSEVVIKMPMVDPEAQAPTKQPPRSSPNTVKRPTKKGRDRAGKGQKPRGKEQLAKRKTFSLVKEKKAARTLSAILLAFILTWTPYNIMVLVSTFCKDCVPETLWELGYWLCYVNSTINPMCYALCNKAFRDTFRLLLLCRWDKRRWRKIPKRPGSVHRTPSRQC

SMILES	assay	inhibition [%]
CC(C)N1CCC[C@H]1CNC(=O)c1cn(C2CCCC2)c(=O)c2c1c1ccccc1n2C	ligand displacement, radioligand	-1
CS(=O)(=O)c1cc(C2(NC(=O)c3cncc4c3cnn4-c3ccc(F)cc3)CC2)ccn1	cell-free assay	-14.8
CCN(CC)CCCC[C@H](NC(=O)[C@H](CC(C)C)NC(=O)[C@H](C)NC(=O)[C@H](Cc1ccccc1)NC(=O)c1ccc(C(C)(C)C)cc1)C(=O)N[C@@H](CO)C(=O)OC	ligand displacement, radioligand	1
COCc1c(-c2cc3cc(C)cc(OC)c3s2)c2c(N)ncnn2c1CN1CCNC(=O)C1	ligand displacement, radioligand	6
C[C@H](C(=O)N[C@H]1COc2ccccc2[C@@H]1S(C)(=O)=O)c1ccc(F)cc1	cell-free assay	-7
Clc1ccc2c(C3CCN(CCc4c[nH]c5ccccc45)CC3)c[nH]c2c1	ligand displacement, radioligand	31
c1ccc(C(NCCNC(c2ccccc2)c2ccccc2)c2ccccc2)cc1	cell-free assay	21
COc1ccc2cc(OCC3(C(=O)O)CN(C(=O)c4ccc(F)cc4)C3)ccc2c1	ligand displacement	-0.03
CN1CC[C@]2(C)c3cc(OC(=O)Nc4ccccc4)ccc3N(C)[C@H]12	ligand displacement, radioligand	0
